Data from ChEMBL document CHEMBL1142105, “Bioactive metabolites from the Caribbean sponge Aka coralliphagum” (J Nat Prod, 2007).
In brackets after ≈: the same amount, converted by molar mass.

Key:
[1] = DPPH radical scavenging activity at 40 umol/L relative to control; format: functional
Outline: (§1)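 Samples in EtOH (1000 µL at 200 or 40 µM) were mixed with 250 µL of 1 mM DPPH stock and 750 µL EtOH, then held at RT in the dark for 30 min. Absorbance was read at 517 nm. Scavenging % = 100 − (A sample × 100/A control).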

[2] = DPPH radical scavenging activity at 200 umol/L relative to control; format: functional; outline: as §1
Staphylococcus aureus = test: Antimicrobial activity against Staphylococcus aureus at 20 ug by agar diffusion test; format: functional; conditions: read-out: IZ
Outline: (§2)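 Agar diffusion on 6 mm paper disks loaded with 20 µL of a 1 mg/mL methanol solution (20 µg). Bacteria from the HZI collection were grown on standard media and seeded into agar medium at a final OD of 0.01. Plates were incubated at 30 °C, and inhibition zone diameter (mm) was read after 1 and 2 days.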

Escherichia coli = test: Antimicrobial activity against Escherichia coli tolC at 20 ug by agar diffusion test; format: functional; conditions: read-out: IZ; outline: as §2
Micrococcus luteus = test: Antimicrobial activity against Micrococcus luteus at 20 ug by agar diffusion test; format: functional; conditions: read-out: IZ; outline: as §2
Klebsiella pneumoniae = test: Antimicrobial activity against Klebsiella pneumoniae at 20 ug by agar diffusion test; format: functional; conditions: read-out: IZ; outline: as §2
L929 = test: Cytotoxicity against mouse L929 cells by MTT assay; format: cell-based
Outline: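 L929 mouse fibroblasts (DSMZ) were grown in high-glucose DME with 10% fetal calf serum at 37 °C and 10% CO2. Cell suspension (120 µL at 50 000/mL) was added to 60 µL of serial compound dilutions in microtiter plates. Growth was determined by MTT after 5 days, with concentrations expressed in µg/mL.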

Mycolicibacterium phlei = test: Antimicrobial activity against Mycobacterium phlei at 20 ug by agar diffusion test; format: functional; conditions: read-out: IZ; outline: as §2
[3] = system: Globisporangium debaryanum; test: Antimicrobial activity against Pythium debaryanum at 20 ug by agar diffusion test; format: functional; conditions: read-out: IZ
Outline: (§3)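 Fungal spores were rinsed from well-grown Petri dishes with 10 mL sterile water, and 1 mL of the suspension was mixed into 100 mL molten agar. Disks (6 mm) with 20 µg compound (20 µL, 1 mg/mL in methanol) were placed on the agar. Plates were incubated at 30 °C, and zone diameter (mm) was scored after 1 and 2 days.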

Candida albicans = test: Antimicrobial activity against Candida albicans at 20 ug by agar diffusion test; format: functional; conditions: read-out: IZ
Outline: (§4)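 Yeasts from the HZI collection were seeded into agar medium at a final OD of 0.1. Paper disks (6 mm) carried 20 µg of compound, applied as 20 µL of 1 mg/mL in MeOH. Plates were kept at 30 °C, and inhibition zone diameters (mm) were measured at days 1 and 2.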

Saccharomyces cerevisiae = test: Antimicrobial activity against Saccharomyces cerevisiae at 20 ug by agar diffusion test; format: functional; conditions: read-out: IZ; outline: as §4
Wickerhamomyces anomalus = test: Antimicrobial activity against Hansenula anomala at 20 ug by agar diffusion test; format: functional; conditions: read-out: IZ; outline: as §4
Botrytis cinerea = test: Antimicrobial activity against Botrytis cinerea at 20 ug by agar diffusion test; format: functional; conditions: read-out: IZ; outline: as §3
Aspergillus fumigatus = test: Antimicrobial activity against Aspergillus fumigatus at 20 ug by agar diffusion test; format: functional; conditions: read-out: IZ; outline: as §3
Pseudomonas aeruginosa = test: Antimicrobial activity against Pseudomonas aeruginosa at 20 ug by agar diffusion test; format: functional; conditions: read-out: IZ; outline: as §2

SMILES	Activity [1]	Activity [2]	zone of inhibition at 20 µg/disc (Staphylococcus aureus)	zone of inhibition at 20 µg/disc (Escherichia coli)	zone of inhibition at 20 µg/disc (Micrococcus luteus)	zone of inhibition at 20 µg/disc (Klebsiella pneumoniae)	Activity (L929)	zone of inhibition at 20 µg/disc (Mycolicibacterium phlei)	zone of inhibition at 20 µg/disc [3]	zone of inhibition at 20 µg/disc (Candida albicans)	zone of inhibition at 20 µg/disc (Saccharomyces cerevisiae)	zone of inhibition at 20 µg/disc (Wickerhamomyces anomalus)	zone of inhibition at 20 µg/disc (Botrytis cinerea)	zone of inhibition at 20 µg/disc (Aspergillus fumigatus)	zone of inhibition at 20 µg/disc (Pseudomonas aeruginosa)	IC50 (L929)
O=C1O[C@H]([C@@H](O)CO)C(O)=C1O	27%	95.3%	–	–	–	–	–	–	–	–	–	–	–	–	–	–
C[C@H]1CCC2C(C)(C)CCC[C@]2(C)/C1=C/c1cc(O)c(O)c(/C=N/CCS(=O)(=O)O)c1OS(=O)(=O)O (some centres undefined) [SIPHONODICTYAL B1]	23.5%	80.8%	12 mm	0 mm	0 mm	0 mm	10 µg/mL	0 mm	0 mm	0 mm	0 mm	0 mm	13 mm	0 mm	0 mm	–
C[C@H]1CCC2C(C)(C)CCC[C@]2(C)/C1=C/c1cc(O)c(O)c(C=O)c1OS(=O)(=O)O (some centres undefined) [SIPHONODICTYAL B2]	25.3%	88.8%	13 mm	0 mm	0 mm	0 mm	–	0 mm	0 mm	0 mm	0 mm	–	15 mm	0 mm	0 mm	6 µg/mL (≈ 13.7 µM)
C[C@H]1CCC2C(C)(C)CCC[C@]2(C)/C1=C/c1cc(OS(=O)(=O)O)c(O)c(C=O)c1OS(=O)(=O)O (some centres undefined) [SIPHONODICTYAL B3]	–	–	0 mm	0 mm	0 mm	0 mm	> 40 µg/mL	0 mm	0 mm	0 mm	0 mm	0 mm	0 mm	0 mm	0 mm	–
C[C@H]1CCC2C(C)(C)CCC[C@]2(C)/C1=C/c1cc(O)c(O)c(C=O)c1O (some centres undefined) [SIPHONODICTYAL B]	–	–	12 mm	9 mm	–	–	0.2 µg/mL	–	–	–	0 mm	–	–	15 mm	–	–
C=C1CCCC2[C@](C)(Cc3cc(C=O)cc(O)c3OS(=O)(=O)O)[C@@H](C)CC[C@]12C (some centres undefined) [SIPHONODICTYAL G]	5.9%	32.2%	0 mm	0 mm	0 mm	0 mm	10 µg/mL	0 mm	0 mm	0 mm	0 mm	0 mm	0 mm	0 mm	0 mm	–
C=C1CCCC2[C@](C)(Cc3cc(CO)cc(O)c3OS(=O)(=O)O)[C@@H](C)CC[C@]12C (some centres undefined) [SIPHONODICTYOL G]	2.6%	39.8%	0 mm	0 mm	0 mm	0 mm	> 40 µg/mL	0 mm	0 mm	0 mm	0 mm	0 mm	15 mm	0 mm	0 mm	–
